# Screening results (PubChem)
# This is one part of a sample in which hits are shown more often than they occur.
# bCat KO growth = primary screen for growth suppressors in beta-catenin knockout HCT116 cells (colon tumor, human); HCT116 beta-catenin knockout viability, CellTiter-Glo, 60 h; hits give low values; viability, % at 10 µM; hit rate 1.5% among 140,000; AID 818, 2007;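 active = viability at or under a set limit, the compound median less 4 SD, cut at about 6% in these data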;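 note: 0% = Hyamine 1622 control at 20 µM and 100% = untreated cell control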
# H69AR growth 86K = proliferation blockers of H69AR lung cancer cells, primary screen, cell-based, human, 86K library. viability, % at 10 µM. AID 598, 2007. hit rate 6% among 85,000. H69AR lung tumor viability, ATP luminescence, 72 h; hits give low values;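 active = viability at or below 40%; inactive = viability above 40%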;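 note: multidrug resistant small cell line overexpressing MRP-1 efflux transporter; 100% = mean luminescence of untreated control wells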
# HUVEC inhibit = inhibitors of HUVEC proliferation, primary screen, cell-based, 384-well; CellTiter-Glo luminescence, 72 h; hits give low values; viability, % at 10 µM (by protocol); hit rate 1.1% among 86,000;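 active = viability at or below 30%; inactive = viability above 30%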;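 note: 100% = median luminescence of DMSO-only cell control wells on each plate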
# HCT116 PTEN-null = growth suppression of PTEN-null HCT116, primary screen, cell-based, CellTiter-Glo. HCT116 PTEN-null viability, 60 h; hits give low values. viability, % at 10 µM. hit rate 1.2% among 140,000. AID 827, 2007;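 active = viability at or below a set limit, 4 SD under the median of all tested compounds, cut at about 3.7% in these data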;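 note: PTEN knockout HCT116 line with beta catenin targeted HCT116 as companion control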
# Fibroblast inh = antiproliferative effect on LL 47 fibroblasts – human, LL 47 cells, CellTiter-Glo luminescence, primary screen | viability, % at 10 µM | LL 47 human lung fibroblast viability, ATP luminescence; hits give low values | hit rate 1.1% among 85,000;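 active = viability at or below 50% in the single dose screen; inactive = viability above 50%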;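 note: compound exposure lasted 72 h before the ATP readout; 100% = median luminescence of untreated cell-only wells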
#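 material = human LL 47 lung fibroblast cells | dosing = compounds added from tenfold dosing solution, 0.1% DMSO final | timing = overnight cell rest, 72 h compound treatment at 37 °C | measured by = CellTiter-Glo luminescence measuring cellular ATP | evaluation = % viability versus median cells-only luminescence | control set = cell-only wells, no compound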
# An asterisk follows results filed as active; · = not tested or not shown.
SMILES,bCat KO growth,H69AR growth 86K,HUVEC inhibit,HCT116 PTEN-null,Fibroblast inh
CCN(CC)c1ccc(N=Cc2ccc([N+](=O)[O-])o2)cc1,4.7*,·,·,1.9*,·
COc1ccc(OCC(=O)N2CCN(C(=O)COc3ccc(Br)cc3)CC2)cc1,84.9,27.9*,82.0,81.2,100.1
COc1cc2ccccc2cc1-c1nnc(COc2ccccc2)o1,89.8,98.8,62.5,88.3,98.4
O=C(CN1N=C(c2ccc(Cl)cc2)CCC1=O)NCc1cccnc1,85.1,·,·,81.7,·
CCOC(=O)c1c(-c2ccc(C)cc2)csc1NC(=O)CCSc1nnc2ccccn12,84.8,·,·,85.7,·
Cc1nc(Nc2ccc3c(c2)OCCO3)c2oc3ccccc3c2n1,55.1,79.8,65.3,63.1,96.2
Cc1nn(-c2ccccc2)c2c1C(=O)N(c1ccccc1)C(=O)C(C)(C)C2,90.8,79.4,92.2,91.2,94.4
CCC(CC)C1C(C#N)=C(N)Oc2n[nH]c(C)c21 (stereo not drawn),53.5,13.3*,66.8,75.3,79.9
CCCCOc1cccc(C(=O)NNC(=S)NC2CCCCC2)c1,80.6,·,·,85.4,·
COCCCn1c(Cc2csc(Nc3ccc(F)cc3)n2)nnc1SCC(N)=O,97.1,·,·,91.7,·
COc1ccc2nc(NCCO)[nH]c2c1,97.0,90.8,97.6,101.7,100.2
O=C(Nc1cccc(NC(=O)c2ccc(-c3ccc(Br)cc3)o2)c1)c1ccco1,38.6,35.3*,53.9,36.3,70.2
O=C(Nc1ccc2cn[nH]c2c1)c1ccccc1F,81.9,·,·,99.2,·
Cc1ccc(CSC2=Nc3ccccc3C3=NC(CC(=O)NCc4ccco4)C(=O)N23)cc1 (stereo not drawn),102.0,29.1*,78.9,94.9,100.6
Cc1ccc(S(=O)(=O)c2c(C(=O)c3ccccc3)cnc3cc4c(cc23)OCCO4)cc1,40.3,·,·,30.5,·
Cc1ccc(NC(=O)CSc2nnc(-c3ccco3)c(-c3ccco3)n2)cc1,17.6,26.0*,44.2,23.5,65.0
Cc1cc(=O)[nH]c(SCC(=O)Nc2ccccc2C#N)c1C#N,94.2,·,·,108.7,·
COCCn1c(=NC(=O)c2nc3ccccc3s2)sc2cc(S(C)(=O)=O)ccc21,80.2,·,·,75.2,·
CCOc1ccc(C2C=C(c3ccc(C)cc3)Nc3nnnn32)cc1 (stereo not drawn),70.6,2.2*,21.9*,81.6,51.0
CC1(C)Cc2c(C#N)c(SCCOc3ccccc3)nc(N3CCOCC3)c2CO1,64.1,31.6*,61.1,61.8,85.2
Cc1cc(C)c2cc3c(N)c(C(=O)N4CCc5ccccc5C4)sc3nc2c1,93.2,·,·,96.7,·
Cc1ccccc1N1C(=O)CC(Sc2nnc(-c3ccccc3)o2)C1=O (stereo not drawn),83.6,1.8*,85.3,96.9,45.9*
c1ccc(Nc2nc(-c3ccccn3)cs2)cc1,72.7,37.3*,71.1,68.9,79.9
Cc1cc(NCCN2CCOCC2)n2ncc(-c3ccccc3)c2n1,74.9,25.4*,96.0,79.6,92.8
COc1cc(CNc2ccc3[nH]c(=O)[nH]c3c2)cc(Br)c1OCC(=O)NC(C)(C)C,85.2,9.9*,86.0,88.1,81.6
SMILES,bCat KO growth,H69AR growth 86K,HUVEC inhibit,HCT116 PTEN-null,Fibroblast inh
COC(=O)c1ccc(Oc2c(Cl)cccc2[N+](=O)[O-])cc1,95.1,·,·,81.3,·
Cc1csc2c(=O)n3c(nc12)CCCCC3,99.0,100.3,99.2,100.0,97.4
Cc1nc2ccccc2c(=O)n1/N=C/c1c(O)ccc2oc3c(c12)CCCC3,4.9*,65.0,77.1,3.0*,63.6
Cc1cccc(N=Nc2ccc(O)c3ncccc23)c1,6.0*,·,·,14.4,·
O=C(CSc1nnc(-c2ccco2)n1-c1ccccc1)N1CCc2ccccc21,·,77.8,88.3,·,102.3
CCC1Cc2c(nc3c4c(nc(N5CCOCC5)c(C#N)c24)NC(C)=N3)O1 (stereo not drawn),·,80.5,86.1,·,91.6
CCN(CC)c1ccc(NC(=O)c2ccccc2F)cc1,32.9,25.6*,46.7,30.5,70.9
CCC(C(=O)NC1CCCC1)N(C(=O)Cn1nnc(-c2ccc(C)o2)n1)c1cnc2ccccc2c1 (stereo not drawn),14.1,5.0*,96.8,61.5,86.1
